Calls of active or inactive are those of the source. The rule behind the calls is not given here.
What was measured:
[1] = system: HCT-116; assay: Drug metabolism in human HCT116 cells assessed as quercetin level at 30 uM after 1 hr by HPLC analysis; assay type: ADME, cell-based; details: hct-116, 1 h
Outline: (§1)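 MCF-7 or HCT116 cells were seeded at 2×10^5 per well and grown 24 h at 37 °C, 5% CO2, then given 30 µM conjugate. At 1, 3, 6 and 12 h cells were PBS-washed, trypsinized, sonicated and filtered. Lysates were run on C18 HPLC (UV 340 nm). Each species is reported as a percentage of integrated peak area; peaks were identified by MALDI-TOF MS.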

[2] = Metabolic stability in human HCT116 cells assessed as compound remaining at 30 uM after 12 hrs by HPLC analysis; assay type: ADME, cell-based, HCT-116; details: read-out: Stability; outline: as §1
[3] = Metabolic stability in human HCT116 cells assessed as compound remaining at 30 uM after 6 hrs by HPLC analysis; assay type: ADME, cell-based, HCT-116; details: read-out: Stability; outline: as §1
[4] = Metabolic stability in human HCT116 cells assessed as compound remaining at 30 uM after 3 hrs by HPLC analysis; assay type: ADME, cell-based, HCT-116; details: read-out: Stability; outline: as §1
[5] = Metabolic stability in human HCT116 cells assessed as compound remaining at 30 uM after 1 hr by HPLC analysis; assay type: ADME, cell-based, HCT-116; details: read-out: Stability; outline: as §1
[6] = Metabolic stability in human MCF7 cells assessed as compound remaining at 30 uM after 3 hrs by HPLC analysis; assay type: ADME, cell-based; details: read-out: Stability; outline: as §1
[7] = Metabolic stability in human MCF7 cells assessed as compound remaining at 30 uM after 6 hrs by HPLC analysis; assay type: ADME, cell-based; details: read-out: Stability; outline: as §1
[8] = Metabolic stability in human MCF7 cells assessed as compound remaining at 30 uM after 1 hr by HPLC analysis; assay type: ADME, cell-based; details: read-out: Stability; outline: as §1
[9] = Solubility of the compound in DMEM cell-free cell culture medium up to 100 uM; assay type: physicochemical
Outline: (§2)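 DMSO stocks ([…]–10 mM) were serially diluted into PBS pH 7.4 or DMEM with 10% FBS to final 0.5, 5, 25, 50, 100, 200 µM (2% DMSO) and 300 µM (3% DMSO). Solubility was judged by forward light scattering in a laser nephelometer.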

[10] = Solubility of the compound in PBS buffer at 0.5 to 300 uM; assay type: physicochemical; outline: as §2
[11] = Drug degradation in DMEM cell-free cell culture medium assessed as formation of 3-O-POC-Q at 50 uM after 24 hrs by HPLC analysis; assay type: physicochemical
Outline: (§3)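 Conjugates diluted from a 10 mM DMSO stock to 50 µM final in cell-free culture medium (DMEM with 10% FBS), held at 37 °C. Samples were taken at 0, 1, 3, 6, 12, 24, 48 and 96 h, vortexed, and run on C18 reverse-phase HPLC with an acetonitrile/0.1% formic acid gradient at 1 mL/min, detected by UV at 340 nm.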

[12] = Half life of the compound in DMEM cell-free cell culture medium at 50 uM by HPLC analysis; assay type: physicochemical; outline: as §3
[13] = Half life of the compound in PBS buffer at pH 7.4 at 50 uM by HPLC analysis; assay type: physicochemical
Outline: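 Compound at 50 µM in PBS pH 7.4, incubated at 37 °C. Aliquots were drawn at 0, 1, 3, 6, 12, 24, 48 and 96 h and analysed by C18 reverse-phase HPLC with an acetonitrile/0.1% formic acid gradient, detected by UV at 340 nm.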

[14] = system: HCT-116; assay: Cytotoxicity against human HCT116 cells at 1 to 100 uM after 12 hrs by MTT assay; assay type: functional, cell-based
Outline: (§4)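 MCF-7 or HCT116 cells were seeded at 5×10^3 per well in DMEM with 10% FBS and grown 1 day at 37 °C, 5% CO2. Compounds in 1% DMSO were added at 1, 5, 10, 50, 100 or 250 µM. Viability was read by MTT after 12 h; each assay was done three times.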

[15] = system: MCF7; assay: Drug metabolism in human MCF7 cells assessed as quercetin level at 30 uM after 12 hrs by HPLC analysis; assay type: ADME, cell-based; details: mcf7, 12 h; outline: as §1
[16] = system: MCF7; assay: Cytotoxicity against human MCF7 cells at 1 to 100 uM after 12 hrs by MTT assay; assay type: functional, cell-based; outline: as §4
[17] = system: MCF7; assay: Metabolic stability in human MCF7 cells assessed as compound remaining at 30 uM after 12 hrs by HPLC analysis; assay type: ADME, cell-based; details: mcf7, 12 h; outline: as §1
[18] = system: MCF7; assay: Drug metabolism in human MCF7 cells assessed as 3-O-POC-Q level at 30 uM after 12 hrs by HPLC analysis; assay type: ADME, cell-based; details: mcf7, 12 h; outline: as §1
[19] = system: HCT-116; assay: Drug metabolism in human HCT116 cells assessed as 7-O-POC-Q level at 30 uM after 6 hrs by HPLC analysis; assay type: ADME, cell-based; details: hct-116, 6 h; outline: as §1
[20] = system: HCT-116; assay: Drug metabolism in human HCT116 cells assessed as 7-O-POC-Q level at 30 uM after 12 hrs by HPLC analysis; assay type: ADME, cell-based; details: hct-116, 12 h; outline: as §1
[21] = system: HCT-116; assay: Drug metabolism in human HCT116 cells assessed as 7-O-POC-Q level at 30 uM after 3 hrs by HPLC analysis; assay type: ADME, cell-based; details: hct-116, 3 h; outline: as §1
[22] = system: MCF7; assay: Drug metabolism in human MCF7 cells assessed as 7-O-POC-Q level at 30 uM after 12 hrs by HPLC analysis; assay type: ADME, cell-based; details: mcf7, 12 h; outline: as §1
[23] = system: HCT-116; assay: Drug metabolism in human HCT116 cells assessed as 7-O-POC-Q level at 30 uM after 1 hr by HPLC analysis; assay type: ADME, cell-based; details: hct-116, 1 h; outline: as §1
[24] = system: MCF7; assay: Drug metabolism in human MCF7 cells assessed as 7-O-POC-Q level at 30 uM after 3 hrs by HPLC analysis; assay type: ADME, cell-based; details: mcf7, 3 h; outline: as §1
[25] = system: MCF7; assay: Drug metabolism in human MCF7 cells assessed as 7-O-POC-Q level at 30 uM after 6 hrs by HPLC analysis; assay type: ADME, cell-based; details: mcf7, 6 h; outline: as §1
[26] = system: HCT-116; assay: Drug metabolism in human HCT116 cells assessed as quercetin sulfate level at 30 uM after 12 hrs by HPLC analysis; assay type: ADME, cell-based; details: hct-116, 12 h; outline: as §1
[27] = system: HCT-116; assay: Drug metabolism in human HCT116 cells assessed as quercetin sulfate level at 30 uM after 6 hrs by HPLC analysis; assay type: ADME, cell-based; details: hct-116, 6 h; outline: as §1
[28] = system: HCT-116; assay: Drug metabolism in human HCT116 cells assessed as quercetin sulfate level at 30 uM after 3 hrs by HPLC analysis; assay type: ADME, cell-based; details: hct-116, 3 h; outline: as §1
[29] = system: HCT-116; assay: Drug metabolism in human HCT116 cells assessed as quercetin sulfate level at 30 uM after 1 hr by HPLC analysis; assay type: ADME, cell-based; details: hct-116, 1 h; outline: as §1
[30] = system: MCF7; assay: Drug metabolism in human MCF7 cells assessed as quercetin sulfate level at 30 uM after 12 hrs by HPLC analysis; assay type: ADME, cell-based; details: mcf7, 12 h; outline: as §1
[31] = system: MCF7; assay: Drug metabolism in human MCF7 cells assessed as quercetin sulfate level at 30 uM after 1 hr by HPLC analysis; assay type: ADME, cell-based; details: mcf7, 1 h; outline: as §1
[32] = system: HCT-116; assay: Drug metabolism in human HCT116 cells assessed as quercetin-glucuronide level at 30 uM after 12 hrs by HPLC analysis; assay type: ADME, cell-based; details: hct-116, 12 h; outline: as §1
[33] = system: HCT-116; assay: Drug metabolism in human HCT116 cells assessed as quercetin-glucuronide level at 30 uM after 6 hrs by HPLC analysis; assay type: ADME, cell-based; details: hct-116, 6 h; outline: as §1
[34] = system: HCT-116; assay: Drug metabolism in human HCT116 cells assessed as quercetin-glucuronide level at 30 uM after 3 hrs by HPLC analysis; assay type: ADME, cell-based; details: hct-116, 3 h; outline: as §1
[35] = system: HCT-116; assay: Drug metabolism in human HCT116 cells assessed as quercetin-glucuronide level at 30 uM after 1 hr by HPLC analysis; assay type: ADME, cell-based; details: hct-116, 1 h; outline: as §1
[36] = system: MCF7; assay: Drug metabolism in human MCF7 cells assessed as quercetin-glucuronide level at 30 uM after 12 hrs by HPLC analysis; assay type: ADME, cell-based; details: mcf7, 12 h; outline: as §1
[37] = system: HCT-116; assay: Drug metabolism in human HCT116 cells assessed as quercetin level at 30 uM after 6 hrs by HPLC analysis; assay type: ADME, cell-based; details: hct-116, 6 h; outline: as §1
[38] = system: HCT-116; assay: Drug metabolism in human HCT116 cells assessed as quercetin level at 30 uM after 3 hrs by HPLC analysis; assay type: ADME, cell-based; details: hct-116, 3 h; outline: as §1
[39] = Drug degradation in DMEM cell-free cell culture medium assessed as formation of quercetin at 50 uM after 1 hr by HPLC analysis; assay type: physicochemical; outline: as §3
[40] = system: MCF7; assay: Drug metabolism in human MCF7 cells assessed as quercetin sulfate level at 30 uM after 3 hrs by HPLC analysis; assay type: ADME, cell-based; details: mcf7, 3 h; outline: as §1
[41] = system: HCT-116; assay: Drug metabolism in human HCT116 cells assessed as methyl quercetin level at 30 uM after 12 hrs by HPLC analysis; assay type: ADME, cell-based; details: hct-116, 12 h; outline: as §1
[42] = system: HCT-116; assay: Drug metabolism in human HCT116 cells assessed as methyl quercetin level at 30 uM after 6 hrs by HPLC analysis; assay type: ADME, cell-based; details: hct-116, 6 h; outline: as §1
[43] = system: HCT-116; assay: Drug metabolism in human HCT116 cells assessed as methyl quercetin level at 30 uM after 3 hrs by HPLC analysis; assay type: ADME, cell-based; details: hct-116, 3 h; outline: as §1
[44] = system: MCF7; assay: Drug metabolism in human MCF7 cells assessed as methyl quercetin level at 30 uM after 12 hrs by HPLC analysis; assay type: ADME, cell-based; details: mcf7, 12 h; outline: as §1
[45] = system: HCT-116; assay: Drug metabolism in human HCT116 cells assessed as methyl quercetin level at 30 uM after 1 hr by HPLC analysis; assay type: ADME, cell-based; details: hct-116, 1 h; outline: as §1
[46] = system: MCF7; assay: Drug metabolism in human MCF7 cells assessed as methyl quercetin level at 30 uM after 1 hr by HPLC analysis; assay type: ADME, cell-based; details: mcf7, 1 h; outline: as §1
[47] = system: MCF7; assay: Drug metabolism in human MCF7 cells assessed as quercetin-glucuronide level at 30 uM after 1 hr by HPLC analysis; assay type: ADME, cell-based; details: mcf7, 1 h; outline: as §1

| remaining at 12 h, 30 µM [2] [%] | remaining at 6 h, 30 µM [3] [%] | remaining at 3 h, 30 µM [4] [%] | remaining at 1 h, 30 µM [5] [%] | remaining at 3 h, 30 µM [6] [%] | remaining at 6 h, 30 µM [7] [%] | remaining at 1 h, 30 µM [8] [%] | solubility [9] | solubility [10] | half-life at 50 µM [12] [h] | half-life at 50 µM [13] [h] | Stability [15] | Stability [17] | Stability [29] | Stability [30] | Stability [31] | Stability [32] | Stability [33] | Structure (SMILES) | Activity [14] | Activity [16] | further results |
| --- | --- | --- | --- | --- | --- | --- | --- | --- | --- | --- | --- | --- | --- | --- | --- | --- | --- | --- | --- | --- | --- |
| 3 | 20 | 47 | 64 | 6 | 1 | 25 | soluble | Insoluble | 24 | > 96 | Stable | Stable | Stable | Stable | Stable | Stable | Stable | CC(C)OC(=O)OCOc1cc(O)c2c(=O)c(OCOC(=O)OC(C)C)c(-c3ccc(O)c(O)c3)oc2c1 | Active | Active | Stability [1]: Stable; Drug degradation [11]: Active; Stability [18]: Stable; Stability [19]: Stable; Stability [20]: Stable; Stability [21]: Stable; Stability [22]: Stable; Stability [23]: Stable; Stability [24]: Stable; Stability [25]: Stable; Stability [26]: Stable; Stability [27]: Stable; Stability [28]: Stable; Stability [34]: Stable; Stability [35]: Stable; Stability [36]: Stable; Stability [37]: Stable; Stability [38]: Stable |
| 12 | 18 | 34 | 65 | 6 | 2 | 51 | soluble | Insoluble | 1 | > 96 | Stable | Stable | Stable | Stable | Stable | Stable | Stable | CC(C)OC(=O)OCOc1cc(O)c2c(=O)c(O)c(-c3ccc(O)c(O)c3)oc2c1 | Active | Active | Drug degradation [39]: Active; Stability [40]: Stable; Stability [41]: Stable; Stability [42]: Stable; Stability [43]: Stable; Stability [44]: Stable; Stability [45]: Stable; Stability [46]: Stable; Stability [34]: Stable; Stability [36]: Stable; Stability [47]: Stable |
